Measurements reported in ChEMBL document CHEMBL1157491, “Pyrazolopyridines as a novel structural class of potent and selective PDE4 inhibitors” (Bioorg Med Chem Lett, 2008).

Columns and labels:
[1] = target: 3',5'-cyclic-AMP phosphodiesterase 4B (Homo sapiens, UniProt Q07343); test: Inhibition of human PDE4B in Sf9 cells; type: cell-based
Outline: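 Catalytic activity of human recombinant PDE4B enzyme was measured by scintillation proximity assay (SPA).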

[2] = Selectivity for human PDE4B over PDE3
[3] = Selectivity for human PDE4B over PDE5
[4] = Inhibition of PDE3
Outline: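 Inhibition of PDE3 isolated from bovine aorta, measured as loss of catalytic activity by scintillation proximity assay (SPA).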

[5] = Inhibition of PDE5
Outline: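 Inhibition of human recombinant PDE5 catalytic activity, measured by scintillation proximity assay.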

PBMC = test: Inhibition of TNF alpha production in human PBMC cells by ELISA; type: functional, cell-based
Outline: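 PBMCs were isolated from heparinised human blood by centrifugation on histopaque (1000g, 30 min), washed, and resuspended at 5 × 10⁵ cells/ml in RPMI1640 with 10% foetal calf serum, 1% L-glutamine and 1% penicillin/streptomycin. Cells were preincubated with compound for 1 h at 37 °C, 5% CO₂, then stimulated with LPS (1 ng/ml final) for a further 20 h.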

[6] = Half life in po dosed rat; type: ADME, organism-based; settings: in vivo
[7] = Oral bioavailability in rat; type: ADME, organism-based; settings: in vivo

Sequence of 3',5'-cyclic-AMP phosphodiesterase 4B (Q07343 whole entry): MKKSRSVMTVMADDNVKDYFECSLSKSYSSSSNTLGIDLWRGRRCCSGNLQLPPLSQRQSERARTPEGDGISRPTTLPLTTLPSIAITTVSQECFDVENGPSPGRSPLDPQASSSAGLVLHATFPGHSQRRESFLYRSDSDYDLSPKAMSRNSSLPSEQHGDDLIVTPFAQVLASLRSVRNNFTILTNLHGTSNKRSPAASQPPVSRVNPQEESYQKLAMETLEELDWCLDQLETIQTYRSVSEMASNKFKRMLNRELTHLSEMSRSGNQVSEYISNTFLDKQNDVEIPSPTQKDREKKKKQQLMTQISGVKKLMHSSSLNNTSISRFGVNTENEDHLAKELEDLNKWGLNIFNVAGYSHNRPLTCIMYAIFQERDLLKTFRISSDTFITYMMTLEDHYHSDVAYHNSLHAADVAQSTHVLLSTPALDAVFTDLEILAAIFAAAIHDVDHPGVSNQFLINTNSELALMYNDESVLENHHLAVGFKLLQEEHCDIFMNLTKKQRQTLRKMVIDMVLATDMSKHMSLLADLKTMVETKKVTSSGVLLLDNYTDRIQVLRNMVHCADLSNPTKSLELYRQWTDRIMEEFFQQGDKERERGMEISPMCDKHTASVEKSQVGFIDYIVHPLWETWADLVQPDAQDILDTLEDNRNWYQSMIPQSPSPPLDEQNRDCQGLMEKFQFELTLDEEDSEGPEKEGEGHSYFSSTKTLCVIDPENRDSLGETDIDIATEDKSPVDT

CCOC(=O)c1cnc2c(cnn2CC)c1NC1CCCC1
IC50 [1]: 63.1 nM

CCOC(=O)c1cnc2c(cnn2CC)c1Nc1ccccc1
IC50 [1]: 158 nM

CCOC(=O)c1cnc2c(cnn2C)c1NC1CCOCC1
IC50 [1]: 251 nM

CCOC(=O)c1cnc2c(cnn2CC)c1NC1CCOCC1
IC50 [1]: 10 nM

CCOC(=O)c1cnc2c(cnn2CC)c1NCc1ccc(F)cc1
IC50 [1]: 316 nM

CCOC(=O)c1cnc2c(cnn2CC)c1NC(=O)c1ccccc1
IC50 [1]: 2510 nM

CCOC(=O)c1cnc2c(cnn2CC)c1N1CCCC1
IC50 [1]: 631 nM

CCn1ncc2c(NC3CCOCC3)c(C(=O)NC3CCN(C(C)=O)CC3)cnc21
IC50 [1]: 126 nM | Selectivity ratio [2]: > 100 | Selectivity ratio [3]: > 100

CCOC(=O)c1cnc2c(cnn2-c2ccccc2)c1NC1CCOCC1
IC50 [1]: 3160 nM

CCCn1ncc2c(NC3CCOCC3)c(C(=O)OCC)cnc21
IC50 [1]: 100 nM

CCOC(=O)c1cnc2c(cnn2CCO)c1NC1CCOCC1
IC50 [1]: 158 nM

CCn1ncc2c(NC3CCOCC3)c(C(N)=O)cnc21
IC50 [1]: 25.1 nM | pIC50 [4]: < 4.5 | pIC50 [5]: 4.8 | IC50 (PBMC): 79.4 nM | Selectivity ratio [2]: > 100 | Selectivity ratio [3]: > 100

CCOC(=O)c1cnc2c(cnn2CC)c1NCC(C)C
IC50 [1]: 15.8 nM

CCn1ncc2c(NC3CCOCC3)c(C(=O)Nc3ccc(F)cc3)cnc21
pIC50 [4]: < 4.5 | pIC50 [5]: < 4.7 | IC50 (PBMC): 39.8 nM | Selectivity ratio [2]: > 100 | Selectivity ratio [3]: > 100

CCn1ncc2c(NC3CCOCC3)c(C(=O)NC3CCCC3)cnc21
IC50 [1]: 50.1 nM | pIC50 [4]: < 4.5 | pIC50 [5]: < 4.7 | IC50 (PBMC): 158 nM | Selectivity ratio [2]: > 100 | Selectivity ratio [3]: > 100

CCn1ncc2c(NC3CCOCC3)c(C(=O)NCc3ccccc3)cnc21
pIC50 [4]: < 4.5 | pIC50 [5]: 5.7 | IC50 (PBMC): 20 nM | Selectivity ratio [2]: > 100 | Selectivity ratio [3]: > 100 | half-life [6]: 1.6 h | bioavailability [7]: 35%

CCCCNc1c(C(=O)OCC)cnc2c1cnn2CC [CARTAZOLATE]
IC50 [1]: 200 nM

CCOC(=O)c1cnc2c(cnn2CC)c1NS(=O)(=O)c1ccccc1
IC50 [1]: > 31600 nM

CCC(CC)CNC(=O)c1cnc2c(cnn2CC)c1NC1CCOCC1
IC50 [1]: 20 nM | pIC50 [4]: < 4.5 | pIC50 [5]: 4.8 | IC50 (PBMC): 79.4 nM | Selectivity ratio [2]: > 100 | Selectivity ratio [3]: > 100

CCn1ncc2c(NC3CCOCC3)c(C(=O)NCC3CCCCC3)cnc21
IC50 [1]: 7.94 nM | pIC50 [4]: < 4.5 | pIC50 [5]: 5.5 | IC50 (PBMC): 63.1 nM | Selectivity ratio [2]: > 100 | Selectivity ratio [3]: > 100

CCOC(=O)c1cnc2c(cnn2Cc2ccccc2)c1NC1CCOCC1
IC50 [1]: 3980 nM

CCn1ncc2c(NC3CCOCC3)c(C(=O)N(C)Cc3ccccc3)cnc21
IC50 [1]: 50.1 nM | Selectivity ratio [2]: > 100 | Selectivity ratio [3]: > 100

CCOC(=O)c1cnc2c(cnn2CC)c1N(C)C1CCOCC1
IC50 [1]: 251 nM

CCn1ncc2c(NC3CCOCC3)c(C(=O)N3CCCC3)cnc21
IC50 [1]: 158 nM | Selectivity ratio [2]: > 100 | Selectivity ratio [3]: > 100

CCOC(=O)c1cnc2c(cnn2C(C)C)c1NC1CCOCC1
IC50 [1]: 200 nM

CCOC(=O)c1cnc2c(cnn2CC)c1Nc1ccc(OC)cc1
IC50 [1]: 1000 nM

CCOC(=O)c1cnc2[nH]ncc2c1NC1CCOCC1
IC50 [1]: 2000 nM

CCOC(=O)CCn1ncc2c(NC3CCOCC3)c(C(=O)OCC)cnc21
IC50 [1]: 5010 nM

CCn1ncc2c(NC3CCOCC3)c(C(=O)NC3CC3)cnc21
IC50 [1]: 100 nM | Selectivity ratio [2]: > 100 | Selectivity ratio [3]: > 100
